Assay results gathered from unrelated publications.
Protocols differ between the studies behind these lines.
Target: Serine/threonine-protein kinase 4 (STK4, Homo sapiens, UniProt Q13043)
Residues used in one study (Q13043 1-487): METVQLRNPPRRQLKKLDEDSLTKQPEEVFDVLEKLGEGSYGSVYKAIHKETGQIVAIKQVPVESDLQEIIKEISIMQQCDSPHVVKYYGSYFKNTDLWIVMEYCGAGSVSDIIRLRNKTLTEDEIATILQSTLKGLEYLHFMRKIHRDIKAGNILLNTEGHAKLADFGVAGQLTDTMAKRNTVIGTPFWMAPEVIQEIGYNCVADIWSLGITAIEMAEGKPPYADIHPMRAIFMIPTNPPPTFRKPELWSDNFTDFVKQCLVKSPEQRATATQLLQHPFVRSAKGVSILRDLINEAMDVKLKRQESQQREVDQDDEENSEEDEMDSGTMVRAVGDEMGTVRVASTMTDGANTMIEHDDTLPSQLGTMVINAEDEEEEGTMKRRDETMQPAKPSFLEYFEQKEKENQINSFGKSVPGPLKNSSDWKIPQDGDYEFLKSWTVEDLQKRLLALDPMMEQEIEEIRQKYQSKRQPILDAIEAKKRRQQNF

| Structure (SMILES) | assay | system | setting | measurement | result |
| --- | --- | --- | --- | --- | --- |
| Cc1cnc(NC2CCOCC2)nc1-n1cnc(C(=O)NC(CN)c2cc(F)cc(Cl)c2)c1 (stereo not drawn) | enzyme activity, inhibitor, radiometric |  | 1 µM | remaining activity | 103% |
| Cn1c2c(Cl)c(Cl)ccc2c2cc(N)[nH]c(=O)c21 | thermal stability, DSF |  | 10 µM | ΔTm | 1.5 °C |
| COc1cc2ncnc(Nc3ccc(Oc4ccccc4)c(C)c3C)c2cc1OC | enzyme activity, inhibitor |  | 1 µM | inhibition | -7% |
| Cn1c2c(c3ccc(Cl)c(Cl)c31)C(C#N)C1(CCOCC1)NC2=O (stereo not drawn) | thermal stability, DSF |  | 10 µM | ΔTm | -0.4 °C |
| C[C@@H]1CCN(C(=O)CC#N)C[C@@H]1N(C)c1ncnc2[nH]ccc12 | cell-free assay, inhibitor |  | 0.5 µM | remaining signal | 95.5% |
| CC(C)c1ccc(NC(=O)c2cccs2)c(-c2nc3ccccc3[nH]c2=O)c1 | enzyme activity, inhibitor |  | 1 µM | activity vs control | 118% |
| C[C@H](c1ccc(F)cc1)N(Cc1cccc(C(=O)O)c1)C(=O)c1cnc2ccccc2c1 | cell-free assay, competition with immobilised ligand |  | 1 µM | remaining binding | 92% |
| O=C1Nc2ccc(Cl)cc2C1=Cc1cc(Cl)c(O)c(Cl)c1 | cell-free assay |  | 0.5 µM | remaining signal | 32.5% |
| Cn1c2c(Cl)c(Cl)ccc2c2cc[nH]c(=O)c21 | thermal stability, DSF |  | 10 µM | ΔTm | 0.8 °C |
| Cn1nc(C(=O)NCc2ccc(C(=O)O)cc2)cc1-c1ccc2[nH]ccc2c1 | cell-free assay, competition with immobilised ligand |  | 0.1 µM | remaining binding | 80% |
| CC(C)(O)[C@H]1CC[C@H](Nc2ccc3ncc(-c4cccc(C(F)(F)F)c4)n3n2)CC1 | enzyme activity, inhibitor |  | 1 µM | remaining activity | 90.8% |
| CC(C)(C)c1nc2c(s1)c1nc(N)ncc1c1ccc(NS(=O)(=O)c3c(F)cccc3F)c(F)c12 | enzyme activity, inhibitor, radiometric |  | 1 µM | remaining activity | 86% |
| Nc1ncnc2occ(-c3ccc(NC(=O)Nc4cc(C(F)(F)F)ccc4F)cc3)c12 | cell-free assay, inhibitor |  | 20 µM | remaining signal | 2.1% |
| Cc1cc(-n2nc(Cc3cc(F)cc(C(F)(F)F)c3)nc2C)ccc1C(N)=O | cell-free assay, competition with immobilised ligand |  | 1 µM | remaining binding | 100% |
| CNC(=O)c1cc(Oc2ccc(NC(=O)Nc3ccc(Cl)c(C(F)(F)F)c3)cc2)ccn1 | enzyme activity, inhibitor |  | 0.3 µM | inhibition | -7% |
| CS(=O)(=O)N1CCCC(NC(=O)[C@H](CCC2CCCCC2)NC(=O)c2ccc(CNC(=O)c3cnc4ccccn34)cc2)C1 (stereo partly drawn) | cell-free assay, competition with immobilised ligand |  | 0.1 µM | remaining binding | 100% |
| CCN1CCN(Cc2ccc(NC(=O)c3ccc(C)c(Oc4ccnc5[nH]ccc45)c3)cc2C(F)(F)F)CC1 | target engagement in cells, inhibitor, chemoproteomics | Huh-7 | 1 µM | inhibition | -64.5% |
| O=C(Nc1cnn(-c2csc(C(=O)NC3COC3)c2)c1)Nc1ccccc1Cl | enzyme activity, inhibitor |  | 5 µM | remaining activity | 99.3% |
| CC(=O)C1=C(C)N(c2cccc(C(F)(F)F)c2)C(=O)N[C@@H]1c1ccc(C#N)nc1 | cell-free assay, competition with immobilised ligand |  | 1 µM | remaining binding | 97.5% |
| CN(c1nccc(-c2cnn3ncccc23)n1)C1CC1 | cell-free assay |  | 1 µM | remaining signal | 99% |
| O=C(N1CCS(=O)(=O)CC1)N1C[C@H](c2ccc(OC(F)(F)F)cc2)C[C@H](c2nc(C3CC3)no2)C1 | cell-free assay, competition with immobilised ligand |  | 1 µM | remaining binding | 100% |
| CCN(CC)CCNC(=O)c1c(C)[nH]c(/C=C2\C(=O)Nc3ccc(F)cc32)c1C | cell-free assay |  | 0.5 µM | remaining signal | 10.7% |
| CC/C(=N\NC(=O)NCc1cccc(O)c1)c1ccc(O)c(C)c1O | enzyme activity, inhibitor |  | 0.1 µM | inhibition | -0.7% |
| CCC1(CC)NC(=O)c2c(c3ccc(Cl)c(Cl)c3n2C)C1C#N (stereo not drawn) | thermal stability, DSF |  | 10 µM | ΔTm | -0.3 °C |
| Cc1ccc(Nc2nccc(N(C)c3ccc4c(C)n(C)nc4c3)n2)cc1S(N)(=O)=O | enzyme activity, inhibitor |  | 10 µM | inhibition | 3% |
| Cc1nccc(COC(=O)N2C[C@@H]3[C@@H](CNC(=O)c4ccc5[nH]nnc5c4)[C@@H]3C2)n1 | cell-free assay, competition with immobilised ligand |  | 1 µM | remaining binding | 100% |
| c1ccc(CNc2nc(N3CCOc4ccccc43)nc3c2CCCC3)cc1 | target engagement in cells, inhibitor, chemoproteomics |  | 20 mM | inhibition | 1.2% |
| Cn1c2c(c3ccc(Cl)c(Cl)c31)C(C#N)C(C)(C)NC2=O (stereo not drawn) | thermal stability, DSF |  | 10 µM | ΔTm | -0.4 °C |
| CN(C)C(=O)Cn1cc(-c2nc(C3(c4ccc(-c5cnc(N)nc5)cc4)CC3)no2)cn1 | cell-free assay, competition with immobilised ligand |  | 1 µM | remaining binding | 90% |
| Cc1ccc(C(=O)Nc2ccc(CN3CCN(C)CC3)c(C(F)(F)F)c2)cc1C#Cc1cnc2cccnn12 | enzyme activity, inhibitor |  | 23.5 nM | remaining activity | 100% |
